Assay outcomes as filed in PubChem BioAssay.
Sampled rows, rich in hits. Any-hit rate of the full collection: about 5%.
T cruzi inh – inhibitors of intracellular T. cruzi growth, primary screen, luminescence, NIH3T3 host cells | T. cruzi beta-gal in NIH3T3, 90 h | inhibition, % (concentration not given with the values) | 300,000 tested, 1.4% active | AID 1885, 2009;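 active = mean inhibition across valid replicates above about 55%, limit read from the data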;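 also: signal also drops with host cell toxicity which is not excluded here; 0% = plate median of DMSO wells and 100% = zero luminescence signal; higher percent means less beta-gal luminescence so fewer parasites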
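Assay system: NIH/3T3 host cells with β-galactosidase reporter T. cruzi; input: 5,000 host fibroblasts per well; compound: single 50 nL compound addition per well in DMSO; timing: ≥90 h infection period, 3 h prior cell attachment; measured by: GalScreen β-gal luminescence, detergent lysis, 60 min; evaluation: percent inhibition of parasite-derived β-gal signal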
CHOP UPR activ – activators of apoptotic CHOP UPR arm, primary screen, cell-based, CHO-CHOP luciferase reporter, luminescence, uHTS | UPR activation; percent of tunicamycin response over DMSO baseline | activation, % at 10 µM | 330,000 tested, 0.34% active;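 active = at 10 µM dose, activation of 40% or more, normalized to positive control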;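 also: 100% = tunicamycin at 10 µg/mL and 0% = DMSO alone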
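Test system: CHO-CHOP cells, stable luciferase reporter of PERK-eIF2a-CHOP signalling | Quantity: 500 CHO-CHOP cells per well | Buffer or medium: F12 plus 10% serum | Compound dosing: 10 µM single point, 0.5% DMSO | Schedule: 6 h compound treatment, 37 °C | Signal: Luciferase luminescence | Control set: Tunicamycin high control, DMSO low control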
Mdm2-MdmX inh – inhibitors of human Mdm2-MdmX association, primary screen, cell-based, luminescence, split luciferase, SaOS-2, uHTS. inhibition, % at 8 µM. SaOS-2 split-luciferase Mdm2/MdmX complementation. 330,000 tested, 3% active. Protein Mdm4 (Homo sapiens) + E3 ubiquitin-protein ligase Mdm2 (Homo sapiens), …;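 active = inhibition of at least 50% at 8 µM in the primary screen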
Beta cell apopt – inhibitors of cytokine-induced beta cell apoptosis, primary screen, luminescence | INS-1E cytokine-induced death, ATP luminescence, 48 h; percent of positive-control rescue, neutral wells zero | protection from apoptosis, % (test concentration not listed) | 300,000 tested, 0.8% active;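 active = Every replicate reaches about 75%, or at least half do and their mean reaches it too, limit read from the data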;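 also: 0% = cytokine-treated negative control wells and 100% = positive control rescue; higher means more ATP so stronger rescue from cytokine killing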
CSC inhib – cancer stem cell viability inhibitors, primary screen, luminescence | cancer stem cell-like cells viability | inhibition, % at 7.5 µM | 300,000 tested, 1.1% active | AID 2717, 2010; in the data active = inhibition above about 75%; tested in HMLE shEcad cells
UPR XBP1 act – activators of adaptive XBP1 UPR arm, primary screen, cell-based, CHO-XBP1 luciferase reporter, luminescence, uHTS; activation, % at 20 µM; 330,000 tested, 0.33% active; IRE1-XBP1 UPR activation; percent of tunicamycin response, DMSO as zero;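 active = versus positive control, 20 µM dose yields 30% or more activation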;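 also: 100% = tunicamycin at 10 µg/mL and 0% = DMSO only wells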
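incubation = overnight seeding at 37 °C, 6 h compound treatment at 37 °C | assay system = CHO-XBP1 cells stably carrying IRE1-XBP1-driven luciferase reporter | input = 1000 cells per well | detection = luciferase luminescence | dosing = single point, 20 µM final compound, 1% DMSO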
Mdm2 MdmX conf – Mdm2-MdmX complex disruptors, retested hits, confirmation, luminescence, single concentration; shares compounds with Mdm2-MdmX inh; Mdm2-MdmX binding, luminescent assay; inhibition, % at 8 µM; 10,000 tested, 55% active; AID 489028, 2010; in the data active = inhibition above about 40%
Full FLuc ctr – full-length luciferase signal inhibition, confirmation, counter-screen for Mdm2/MdmX interaction inhibitor project, cell-based, single concentration, SaOS-2; AID 504607, 2011; 6,200 tested, 77% active; inhibition, % at 8 µM; SaOS-2 full-length luciferase counterscreen, luminescence; shares compounds with Mdm2-MdmX inh;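 active = mean inhibition at 8 µM reaching about 37%, which flags the compound as non-specific, limit read from the data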;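 also: p53-null SaOS-2 cells with luciferase driven by a doxycycline-inducible promoter; compound on cells about two nights before reading with doxycycline added after day one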
* = called active by the depositor.

`CCN1CCN(Cc2ccc(NC(=O)c3cc(NC(=O)c4cnnc5ccccc45)cc(OC)c3)cc2C(F)(F)F)CC1` gave T cruzi inh 18.8, CHOP UPR activ 0.4, Mdm2-MdmX inh 52.0*, Beta cell apopt 10.0, CSC inhib 2.3, UPR XBP1 act 6.9 and Mdm2 MdmX conf 26.5.
NC1=NC(=O)C(Cc2ccc(Br)cc2)S1 (stereo not drawn) was read as T cruzi inh 4.5, CHOP UPR activ 0.3, Mdm2-MdmX inh 17.2, CSC inhib -6.1 and UPR XBP1 act 1.6.
`O=C(CN1C(=O)c2ccccc2S1(=O)=O)c1ccccc1F` gave T cruzi inh -6.7, CHOP UPR activ -4.9, Mdm2-MdmX inh 21.0, CSC inhib 17.9 and UPR XBP1 act -13.4.
CCc1ccc(NC(=O)c2ccc(F)c(S(=O)(=O)NCC3COc4ccccc4O3)c2)cc1 (stereo not drawn) was read as T cruzi inh 6.9, CHOP UPR activ 3.0, Mdm2-MdmX inh 55.6*, Beta cell apopt 32.9, CSC inhib 2.7, UPR XBP1 act 2.5, Mdm2 MdmX conf 40.0* and Full FLuc ctr 55.1*.
Screening O=C(c1cccc(NS(=O)(=O)c2ccc(Br)cc2)c1)N1CCN(c2ccccc2O)CC1 returned CHOP UPR activ -0.6, Mdm2-MdmX inh -2.3 and UPR XBP1 act 0.4.
For COc1cc(/C=C/C(=O)c2ccc(Cl)s2)cc(OC)c1O the results were T cruzi inh -52.9, CHOP UPR activ 27.4, Mdm2-MdmX inh 65.3*, Beta cell apopt -22.1, CSC inhib -12.9, UPR XBP1 act 1.3, Mdm2 MdmX conf 51.2* and Full FLuc ctr 44.8*.
For COc1ccc(-c2nn(CC(=O)Nc3ccc(Cl)c(Cl)c3)c(=O)c3ccccc23)cc1 the results were T cruzi inh 2.4, CHOP UPR activ -1.2, Mdm2-MdmX inh 18.7, Beta cell apopt -9.1, CSC inhib -8.4 and UPR XBP1 act -4.6.
`Nc1ncnc(NCc2ccc(F)cc2)c1[N+](=O)[O-]` gave T cruzi inh -11.3, CHOP UPR activ -0.8, Mdm2-MdmX inh 68.6*, Beta cell apopt -24.4, CSC inhib -14.9, UPR XBP1 act 12.9, Mdm2 MdmX conf 61.5* and Full FLuc ctr 27.0.
O=C(CCN1C(=O)/C(=C/c2ccccc2)SC1=S)N[C@@H](CO)Cc1ccccc1 was read as T cruzi inh -11.4, CHOP UPR activ 2.4, Mdm2-MdmX inh 89.0*, Beta cell apopt -58.1, CSC inhib 34.0, UPR XBP1 act -3.9, Mdm2 MdmX conf 71.5* and Full FLuc ctr 49.8*.
For O=C(CC12CC3CC(CC(Br)(C3)C1)C2)NC1CCCC1 the results were T cruzi inh -8.2, CHOP UPR activ 1.0, Mdm2-MdmX inh -5.2, Beta cell apopt -4.7, CSC inhib -4.1 and UPR XBP1 act -0.4.
CCOc1cc(OCC)nc(S(C)(=O)=O)n1 was read as T cruzi inh 9.1, CHOP UPR activ 0.7, Mdm2-MdmX inh 0.1, Beta cell apopt -7.2, CSC inhib -4.6 and UPR XBP1 act -1.1.
Screening O=C(NCc1ccc(Cl)cc1)c1cc2c(s1)CS(=O)(=O)C2 returned T cruzi inh 11.3, CHOP UPR activ 3.0, Mdm2-MdmX inh 17.9, Beta cell apopt -4.0, CSC inhib 4.8 and UPR XBP1 act 1.5.
